According to ChEMBL document CHEMBL3621064, “Fungal metabolite ophiobolin A as a promising anti-glioma agent: In vivo evaluation, structure-activity relationship and unique pyrrolylation of primary amines” (Bioorg Med Chem Lett, 2015):
The source made the active and inactive calls. The calls are words filed in the database; no cut-off is given here.

Key:
[1] = tested on: A549; assay: Antiproliferative activity against human A549 cells by MTT assay; type: functional
Summary of the method: (§1)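 Cell lines grown in RPMI with 10% heat-inactivated fetal calf serum, 4 mM glutamine, gentamicin, penicillin and streptomycin. Growth inhibition by colorimetric MTT assay across a five-line panel: U373 GBM, A549 NSCLC and SKMEL-28 melanoma (apoptosis-resistant), plus Hs683 oligodendroglioma and MCF-7 breast (apoptosis-sensitive).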

[2] = tested on: MCF7; assay: Antiproliferative activity against human MCF7 cells by MTT assay; type: functional; summary of the method: as §1
[3] = Antiproliferative activity against human Hs683 cells by MTT assay; type: functional; details: Hs 683; summary of the method: as §1
[4] = Antiproliferative activity against human U373 cells by MTT assay; type: functional, U-373MG ATCC; details: U373 MG; summary of the method: as §1
[5] = tested on: SK-MEL-28; assay: Antiproliferative activity against human SK-MEL-28 cells by MTT assay; type: functional; summary of the method: as §1
[6] = Growth inhibition of human NCI60 cells; type: functional
[7] = tested on: U-251; assay: Antitumor activity against luciferase expressing human U251 cells xenografted in mouse assessed as increase in mouse survival at 10 mg/kg, ip dosed as 3 doses per week for 21 days; type: functional, organism-based
Summary of the method: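 Orthotopic mouse GBM model inoculated with 1×10^6 U251-LUC cells; 10 mg/kg IP 3x per week for 21 days, 0.9% saline vehicle control; mice without signs of GBM sacrificed on day 100 after inoculation and counted as long-term survivors; survival monitored.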

[8] = tested on: U-251; assay: Antitumor activity against luciferase expressing human U251 cells xenografted in mouse assessed as inhibition of tumor growth at 10 mg/kg, ip dosed as 3 doses per week for 21 days; type: functional, organism-based
Summary of the method: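 Orthotopic U251-luciferase human GBM tumors in mice; 10 mg/kg IP 3x weekly for 21 days versus 0.9% saline vehicle; relative tumor growth followed by temporal bioluminescence imaging.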

[9] = tested on: Brain; assay: Drug level in brain tumor of luciferase expressing human U251 cells xenografted mouse dosed intravenously and measured after 15 mins; type: ADME, organism-based, U-251; details: in vivo, iv, 0.25 h
Summary of the method: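 Single intravenous injection into lateral tail vein of a mouse bearing a brain tumor; brain tumor extract taken 15 min post administration and analysed for intact compound.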

GI50 [1]	GI50 [2]	GI50 [5]	SMILES	GI50 [3]	GI50 [4]	GI50 [6]	Activity [7]	TGI [8]	Drug uptake [9]
6 µM	13 µM	6 µM	CC(=O)O[C@]1(C)Cc2occ3c2[C@@H]1C[C@@]1(C)CC[C@@]2(O[C@@H](C=C(C)C)C[C@@H]2C)[C@@H]1/C=C\3	11 µM	8 µM				
> 100 µM	> 100 µM	> 100 µM	CC(=O)N[C@@H](CCCCn1cc2c3c1C[C@@](C)(O)[C@H]3C[C@@]1(C)CC[C@@]3(O[C@@H](C=C(C)C)C[C@@H]3C)[C@@H]1/C=C\2)C(=O)O	> 100 µM	> 100 µM				
59 µM	43 µM	86 µM	COC(=O)/C=C/C1=C/C[C@@H]2[C@](C)(CC[C@@]23O[C@@H](C=C(C)C)C[C@@H]3C)C[C@H]2[C@@H]1C(=O)C[C@@]2(C)O	59 µM	86 µM				
35 µM	23 µM	33 µM	CC(C)=C[C@H]1C[C@H](C)[C@]2(CC[C@]3(C)C[C@H]4c5c(cn(CCc6ccc(O)cc6)c5C[C@@]4(C)O)/C=C\[C@H]32)O1	33 µM	54 µM				
51 µM	40 µM	58 µM	CC(C)=C[C@H]1C[C@H](C)[C@]2(CC[C@]3(C)C[C@H]4c5c(cn(Cc6ccccc6)c5C[C@@]4(C)O)/C=C\[C@H]32)O1	46 µM	69 µM				
0.3 µM	0.4 µM	0.3 µM	CO[C@H]1O[C@@]2(OC)C[C@@](C)(O)[C@H]3C[C@@]4(C)CC[C@@]5(O[C@@H](C=C(C)C)C[C@@H]5C)[C@@H]4C/C=C/1[C@H]32	0.4 µM	0.4 µM				
34 µM	27 µM	29 µM	CC(C)=C[C@H]1C[C@H](C)[C@]2(CC[C@]3(C)C[C@H]4c5c(cnnc5C[C@@]4(C)O)CC[C@H]32)O1	29 µM	30 µM				

The next lines start with the molecule.

SMILES	GI50 [1]	GI50 [2]	GI50 [5]	GI50 [3]	GI50 [4]	GI50 [6]	Activity [7]	TGI [8]	Drug uptake [9]
C#CCCCCOC(C)(C)[C@@H](Br)[C@H]1C[C@H](C)[C@]2(CC[C@]3(C)C[C@H]4[C@H](C(=O)C[C@@]4(C)O)/C(C=O)=C\C[C@H]32)O1	1 µM	1.4 µM	0.6 µM	0.8 µM	2.2 µM				
CCCO[C@H]1O[C@@]2(OCCC)C[C@@](C)(O)[C@H]3C[C@@]4(C)CC[C@@]5(O[C@@H](C=C(C)C)C[C@@H]5C)[C@@H]4C/C=C/1[C@H]32	0.3 µM	0.2 µM	0.2 µM	0.2 µM	0.4 µM				
C#CCOC(C)(C)[C@@H](Br)[C@H]1C[C@H](C)[C@]2(CC[C@]3(C)C[C@H]4[C@H](C(=O)C[C@@]4(C)O)/C(C=O)=C\C[C@H]32)O1	0.8 µM	0.8 µM	0.6 µM	0.6 µM	1.4 µM				
C[C@H]1C[C@H](C2OC2(C)C)O[C@@]12CC[C@]1(C)C[C@H]3[C@H](C(=O)C[C@@]3(C)O)/C(C=O)=C\C[C@H]12 (mixture of isomers)	0.6 µM	0.6 µM	0.4 µM	0.4 µM	0.6 µM				
CC(C)=C[C@H]1C[C@H](C)[C@]2(CC[C@]3(C)C[C@H]4c5c(cn(CCCCCCn6cc7c8c6C[C@@](C)(O)[C@H]8C[C@@]6(C)CC[C@@]8(O[C@@H](C=C(C)C)C[C@@H]8C)[C@@H]6/C=C\7)c5C[C@@]4(C)O)/C=C\[C@H]32)O1	26 µM	14 µM	24 µM	25 µM	30 µM				
CCOC1O[C@@]2(OCC)C[C@@](C)(O)[C@H]3C[C@@]4(C)CC[C@@]5(O[C@@H](C=C(C)C)C[C@@H]5C)[C@@H]4C/C=C/1[C@H]32 (mixture of isomers)	0.3 µM	0.2 µM	0.1 µM	0.2 µM	0.4 µM				
CC(C)=C[C@H]1C[C@H](C)[C@]2(CC[C@]3(C)C[C@H]4[C@H](C(=O)C[C@@]4(C)O)/C(C=O)=C\C[C@H]32)O1 [OPHIOBOLIN A]	0.1 µM	0.06 µM	0.05 µM	0.02 µM	0.06 µM	0.07 µM	Active	Active	Active
C#CCCCOC(=O)/C=C/C1=C/C[C@@H]2[C@](C)(CC[C@@]23O[C@@H](C=C(C)C)C[C@@H]3C)C[C@H]2[C@@H]1C(=O)C[C@@]2(C)O	15 µM	12 µM	23 µM	12 µM	20 µM				
CC(=O)N[C@@H](CCCC/N=C/C1=C/C[C@@H]2[C@](C)(CC[C@@]23O[C@@H](C=C(C)C)C[C@@H]3C)C[C@H]2[C@@H]1C(=O)C[C@@]2(C)O)C(=O)O	3 µM	4 µM	3 µM	3 µM	4 µM				
CC(C)=C[C@H]1C[C@H](C)[C@]2(CC[C@]3(C)C[C@H]4[C@H](C(=O)C[C@@]4(C)O)C(/C=C/C#N)=C\C[C@H]32)O1	27 µM	26 µM	28 µM	22 µM	27 µM				
CCOC(C)(C)[C@@H](Br)[C@H]1C[C@H](C)[C@]2(CC[C@]3(C)C[C@H]4[C@H](C(=O)C[C@@]4(C)O)/C(C=O)=C\C[C@H]32)O1	0.9 µM	1.2 µM	0.6 µM	0.9 µM	1.2 µM				
CC(C)=C[C@H]1C[C@H](C)[C@]2(CC[C@]3(C)C[C@@H]4C(C)=CC(=O)[C@H]4/C(C=O)=C\C[C@H]32)O1 [3-ANHYDRO-6-EPI-OPHIOBOLIN A]	9 µM	10 µM	8 µM	8 µM	18 µM				
C[C@H]1C[C@H]([C@H](Br)C(C)(C)OCc2cn(Cc3ccccc3)nn2)O[C@@]12CC[C@]1(C)C[C@H]3[C@H](C(=O)C[C@@]3(C)O)/C(C=O)=C\C[C@H]12	1.2 µM	1.2 µM	1 µM	0.8 µM	3.4 µM				
